In ChEMBL document CHEMBL3232793, “Fused heterocyclic compounds bearing bridgehead nitrogen as potent HIV-1 NNRTIs. Part 1: design, synthesis and biological evaluation of novel 5,7-disubstituted pyrazolo[1,5-a]pyrimidine derivatives” (Bioorg Med Chem, 2014):

Experiments:
[1] = molecular target: Human immunodeficiency virus type 1 reverse transcriptase (Human immunodeficiency virus 1, UniProt Q72547); assay: Inhibition of recombinant HIV1 reverse transcriptase assessed as inhibition of biotin-dUTP incorporation in to poly [A] x oligo[dT]15 by ELISA
Method in brief: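 Colorimetric kit (Roche) ELISA. Homopolymer template/primer bound to the microplate, with biotin-dUTP as the labelled nucleotide and 4 ng recombinant HIV-1 RT per well. Compounds tested at several concentrations.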

[2] = system: Human immunodeficiency virus 1; assay: Antiviral activity against NNRTI-resistant HIV1 harboring K103N mutant infected in human Hela-JC53 cells assessed as inhibition of viral replication by luciferase reporter gene assay relative wild type HIV1; assay type: functional
[3] = system: Human immunodeficiency virus 1; assay: Antiviral activity against NNRTI-resistant HIV1 harboring Y181C mutant infected in human Hela-JC53 cells assessed as inhibition of viral replication by luciferase reporter gene assay relative wild type HIV1; assay type: functional
[4] = Selectivity index, ratio of compound activity for human HeLa cells to EC50 for wild type HIV1; assay type: toxicity, cell-based; conditions: read-out: Selectivity Index
[5] = system: Human immunodeficiency virus 1; assay: Antiviral activity against wild type HIV1 infected in human Hela-JC53 cells assessed as inhibition of viral replication by luciferase reporter gene assay; assay type: functional, organism-based; conditions: Human immunodeficiency virus 1, Hela-JC53
[6] = Selectivity index, ratio of CC50 for human MT4 cells to EC50 for HIV1 3B; assay type: toxicity, cell-based; conditions: read-out: Ratio CC50/EC50
Method in brief: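 Selectivity index = CC50 (mock-infected MT-4 cells) / EC50 (IIIB or ROD protection). Both values come from the same 5-day MTT assay run in parallel triplicate wells.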

[7] = Cytotoxicity against human MT4 cells assessed as cell viability by MTT assay; assay type: cell-based
Method in brief: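 Mock-infected MT-4 cells at 6 × 10⁵ cells/mL, run in parallel triplicate wells with the infected series. Compounds given as serial five-fold dilutions. MTT viability read spectrophotometrically at day 5.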

[8] = system: Human immunodeficiency virus 2; assay: Antiviral activity against HIV2 ROD infected in human MT4 cells assessed as virus-induced cytopathic effect by MTT assay; assay type: functional, organism-based; conditions: Human immunodeficiency virus 2, ISOLATE ROD
Method in brief: (§1)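 MT-4 cells, resuspended at 6 × 10⁵ cells/mL, infected with HIV-1 IIIB or HIV-2 ROD at 100–300 CCID50. Compounds added at assay start as serial five-fold dilutions in triplicate wells. Viability read spectrophotometrically by MTT 5 days after infection.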

[9] = system: Human immunodeficiency virus 1; assay: Antiviral activity against HIV1 3B infected in human MT4 cells assessed as virus-induced cytopathic effect by MTT assay; assay type: functional, organism-based; conditions: Human immunodeficiency virus 1, 3B; method in brief: as §1

Row | Compound | fold change (FC) [2] | fold change (FC) [3] | selectivity ratio [4] | EC50 [5] [nM] | CC50 [7] [nM] | other results
1 | Cc1cc(C)c(Oc2cc(Nc3ccc(C#N)cc3)nc3ccnn23)c(C)c1 |  |  |  |  |  | IC50 [1]: 2260 nM
2 | Cc1cc(C#N)cc(C)c1Oc1nc(Nc2ccc(C#N)cc2)nc2[nH]ccc12 | 11 | 11 | > 50000 | 0.9 |  | 
3 | Cc1cc(C#N)cc(C)c1Oc1nc(Nc2ccc(C#N)cc2)nc2cc[nH]c12 | 3.8 | 3.8 | > 50000 | 0.8 |  | 
4 | CC(C)Nc1cccnc1N1CCN(C(=O)c2cc3cc(NS(C)(=O)=O)ccc3[nH]2)CC1 [DELAVIRDINE] |  |  |  |  | > 43800 | selectivity ratio [6]: > 277
5 | Cc1cc(C#N)cc(C)c1Oc1nc(Nc2ccc(C#N)cc2)nc(N)c1Br [ETRAVIRINE] |  |  |  |  | > 4600 | EC50 [8]: 11 nM
6 | Cc1ccnc2c1NC(=O)c1cccnc1N2C1CC1 [NEVIRAPINE] |  |  |  |  | > 15000 | EC50 [9]: 170 nM
